Test results published in ChEMBL document CHEMBL1833923, “Effects of linker elongation in a series of N-(2-benzofuranylmethyl)-N'-(methoxyphenylalkyl)piperazine σ₁ receptor ligands” (Bioorg Med Chem Lett, 2011).

Assays:
PC-12 = assay: Selectivity ratio of Ki for sigma 2 receptor in rat PC12 cells to Ki for sigma 1 receptor in rat brain homogenates; format: cell-based
Outline: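 Competition binding, done by the NIMH Psychoactive Drug Screening Program. σ1 Ki came from displacement of [³H](+)-pentazocine in rat brain homogenate, and σ2 Ki from displacement of [³H]DTG in a PC12 cell preparation. Ki values were mean with SEM from triplicate assays. The ratio is σ2 Ki divided by σ1 Ki.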

D(2) dopamine receptor [1] = molecular target: T1, D(2) dopamine receptor (Homo sapiens, UniProt P14416); assay: Displacement of [3H]N-methylspiperone from D2 after 1.5 hrs by liquid scintillation counting
T1 sequence (P14416 whole entry): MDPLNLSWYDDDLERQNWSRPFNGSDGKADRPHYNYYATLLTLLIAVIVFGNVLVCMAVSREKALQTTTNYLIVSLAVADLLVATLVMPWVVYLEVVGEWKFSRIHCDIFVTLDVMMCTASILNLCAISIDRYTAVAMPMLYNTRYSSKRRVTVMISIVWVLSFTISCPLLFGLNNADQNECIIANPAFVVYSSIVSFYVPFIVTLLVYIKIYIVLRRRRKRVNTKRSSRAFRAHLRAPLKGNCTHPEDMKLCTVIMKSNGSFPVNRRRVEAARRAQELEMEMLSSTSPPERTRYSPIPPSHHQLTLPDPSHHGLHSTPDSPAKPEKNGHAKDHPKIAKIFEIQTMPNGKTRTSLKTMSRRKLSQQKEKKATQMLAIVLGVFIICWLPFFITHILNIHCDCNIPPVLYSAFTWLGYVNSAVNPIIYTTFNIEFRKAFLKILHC

[2] = Displacement of [3H]DTG from sigma 2 receptor in rat PC12 cells after 2 hrs by liquid scintillation counting; format: cell-based; conditions: pc-12
Outline: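 σ2 affinity by competition with [³H]DTG in a PC12 cell preparation, following a modified Kovacs and Larson protocol. Ki determinations were run by the NIMH PDSP. Values are mean ± SEM of triplicate assays.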

[3] = molecular target: Sigma non-opioid intracellular receptor 1 (Rattus norvegicus, UniProt Q9R0C9); assay: Displacement of [3H](+)-pentazocine from sigma 1 receptor in rat brain homogenate after 2.5 hrs by liquid scintillation counting; format: tissue-based
Sigma non-opioid intracellular receptor 1, sequence (Q9R0C9 whole entry): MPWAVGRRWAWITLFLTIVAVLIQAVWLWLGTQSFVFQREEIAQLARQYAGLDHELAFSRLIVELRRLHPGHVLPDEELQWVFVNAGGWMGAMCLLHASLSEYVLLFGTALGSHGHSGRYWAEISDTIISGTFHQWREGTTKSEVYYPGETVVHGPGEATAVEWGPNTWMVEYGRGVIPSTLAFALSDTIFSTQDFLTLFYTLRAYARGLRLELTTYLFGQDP
Outline: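 σ1 affinity by competition with [³H](+)-pentazocine in rat brain homogenate, following a modification of the Kovacs and Larson protocol. Ki determinations were run by the NIMH Psychoactive Drug Screening Program. Values are mean ± SEM from triplicate assays.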

[4] = Displacement of [3H]MK801 from PCP binding site of NMDA receptor at 10 uM after 1.5 hrs by liquid scintillation counting
[5] = molecular target: 5-hydroxytryptamine receptor 2B (Homo sapiens, UniProt P41595); assay: Displacement of [3H]LSD from 5-HT2B after 1.5 hrs by liquid scintillation counting
5-hydroxytryptamine receptor 2B, sequence (P41595 whole entry): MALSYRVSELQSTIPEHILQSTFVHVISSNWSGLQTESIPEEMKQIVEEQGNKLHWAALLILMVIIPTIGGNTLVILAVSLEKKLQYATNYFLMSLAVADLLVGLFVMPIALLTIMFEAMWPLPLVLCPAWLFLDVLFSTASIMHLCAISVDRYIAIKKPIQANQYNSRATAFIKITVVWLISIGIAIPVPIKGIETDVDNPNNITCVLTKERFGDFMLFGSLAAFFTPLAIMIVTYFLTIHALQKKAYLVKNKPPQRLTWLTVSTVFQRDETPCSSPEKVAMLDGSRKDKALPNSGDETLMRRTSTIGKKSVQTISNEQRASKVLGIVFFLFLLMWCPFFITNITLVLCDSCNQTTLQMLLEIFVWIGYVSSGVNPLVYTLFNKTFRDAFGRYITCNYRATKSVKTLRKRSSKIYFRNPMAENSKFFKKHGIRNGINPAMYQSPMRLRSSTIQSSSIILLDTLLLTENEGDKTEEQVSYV

D(2) dopamine receptor [6] = molecular target: T1, D(2) dopamine receptor; assay: Displacement of [3H]N-methylspiperone from D2 at 10 uM after 1.5 hrs by liquid scintillation counting

Row | Compound | Ratio Ki (PC-12) | Ki (D(2) dopamine receptor [1]) | Ki [2] | Ki [3] | inhibition [4] | Ki [5] | inhibition (D(2) dopamine receptor [6])
1 | c1ccc(CCCCN2CCN(Cc3cc4ccccc4o3)CC2)cc1 | 4 | 89 nM | 18 nM | 4.2 nM | < 50% | 275 nM | 
2 | COc1ccc(CCN2CCN(Cc3cc4ccccc4o3)CC2)cc1 | 11 |  | 101 nM | 9.4 nM | < 50% | 463 nM | < 50%
3 | COc1ccccc1CCCN1CCN(Cc2cc3ccccc3o2)CC1 | 6 | 5870 nM | 53 nM | 8.3 nM | < 50% | 628 nM | 
4 | COc1ccccc1CCN1CCN(Cc2cc3ccccc3o2)CC1 | 5 | 1650 nM | 81 nM | 17 nM | < 50% | 120 nM | 
5 | c1ccc(CCN2CCN(Cc3cc4ccccc4o3)CC2)cc1 | 18 |  | 131 nM | 7.3 nM | < 50% | 310 nM | < 50%
6 | COc1ccc(CCCCN2CCN(Cc3cc4ccccc4o3)CC2)cc1 | 7 | 5790 nM | 87 nM | 13 nM | < 50% | 352 nM | 
7 | COc1cccc(CCCN2CCN(Cc3cc4ccccc4o3)CC2)c1 | 7 | 556 nM | 40 nM | 5.7 nM | < 50% | 243 nM | 
8 | COc1cccc(CCN2CCN(Cc3cc4ccccc4o3)CC2)c1 | 1 |  | 14 nM | 13 nM | < 50% | 290 nM | < 50%
9 | COc1ccccc1CCCCN1CCN(Cc2cc3ccccc3o2)CC1 | 8 | 432 nM | 130 nM | 16 nM | < 50% | 332 nM | 
10 | COc1cccc(CCCCN2CCN(Cc3cc4ccccc4o3)CC2)c1 | 28 | 484 nM | 211 nM | 7.6 nM | < 50% | 343 nM | 
11 | COc1ccc(CCCN2CCN(Cc3cc4ccccc4o3)CC2)cc1 | 45 | > 10000 nM | 138 nM | 3.1 nM | < 50% | 155 nM | < 50%
12 | c1ccc(CCCN2CCN(Cc3cc4ccccc4o3)CC2)cc1 | 3 | 1020 nM | 18 nM | 5.7 nM | < 50% | 147 nM | 
